The sample as a whole holds a higher share of hits than the screen did.
UPR CHOP act: activators of apoptotic CHOP UPR arm, primary screen, cell-based, CHO-CHOP luciferase reporter, luminescence, uHTS; UPR activation; percent of tunicamycin response over DMSO baseline; activation, % at 10 µM; actives 0.34% (n = 330,000); AID 449763, 2010;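 active = at 10 µM dose, activation of 40% or more, normalized to positive control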
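System: CHO CHOP reporter cells. Amount: 500 cells per well. Buffer or medium: F12 medium, 10% FBS. Compound dosing: one dose, 10 µM in 0.5% DMSO. Incubation: 6 h compound exposure at 37 °C after overnight seeding. Technique: Steady-Glo luciferase luminescence. Benchmarks: tunicamycin and DMSO controls.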
CHOP inhibitor: inhibitors of CHOP promoter induction, primary screen, cell-based, unfolded protein response, luciferase reporter; CHO-K1 CHOP-promoter luciferase, tunicamycin-induced, 15-18 h; inhibition, % at 10 µM; actives 3.8% (n = 220,000); AID 2732, 2010;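 active = compounds that reduced the stress-induced luciferase reporter signal by more than about 70% of percent inhibition, limit read from the data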
UPR XBP1 act: activators of adaptive XBP1 UPR arm, primary screen, cell-based, CHO-XBP1 luciferase reporter, luminescence, uHTS | IRE1-XBP1 UPR activation; percent of tunicamycin response, DMSO as zero | activation, % at 20 µM | actives 0.33% (n = 330,000) | AID 463104, 2010;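 active = versus positive control, 20 µM dose yields 30% or more activation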
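assay system = CHO-XBP1 luciferase reporter cells | amount = 1000 cells/well | buffer or medium = F12 plus 10% FBS | compound dosing = single point, 20 µM final compound, 1% DMSO | incubation = 16-18 h cell attachment at 37 °C, then 6 h compound exposure | detection = Steady-Glo luminescence read | controls = tunicamycin 10 µg/mL and vehicle-only wells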
TbMetRS inhib: T. brucei MetRS inhibitors, primary screen, biochemical, luminescence. methionyl-tRNA synthetase (Trypanosoma brucei brucei). purified T. brucei MetRS, ATP depletion, Kinase-Glo luminescence. inhibition, % at 11.9 µM. actives 0.4% (n = 360,000). AID 624268, 2012;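 active = inhibition above a per-plate cutoff of the control wells' mean inhibition plus 3 SD, cut at about 5.5% in these data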
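Material – parasite MetRS enzyme · Medium – HEPES-MgCl2-KCl buffer plus DTT, spermine, BSA, pyrophosphatase · Reagent – ATP, methionine and E. coli bulk tRNA substrates · Times – 15 min enzyme-compound preincubation, 2 h reaction, 10 min detection, 25 °C · Measured by – luminescence of leftover ATP · Evaluation – percent inhibition relative to median high and low control wells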
V-ATPase pHluor: regulators of yeast V-ATPase proton pumping, primary screen, pHLuorin cytosolic pH fluorescence; S. cerevisiae; response, % at 10 µM; actives 0.37% (n = 350,000); in the data active = response mostly above about 7.3%, no sharp cut-off; inactive = mostly below about 5.4%; note: actives read high
Large screens that a line does not name were inactive.

COc1ccc(C(=O)Cn2c(C)nc([N+](=O)[O-])c2Br)cc1	none
Cc1cccc(C)c1NC(=O)NC1(C(=O)NCCCN2CCOCC2)CCCCC1	none
Cc1cccc(CS(=O)(=O)c2ncc(Cl)c(C(=O)Nc3c(C)cccc3C)n2)c1	none (no result: CHOP inhibitor)
COc1ccc(NC(=O)c2cc3c(=O)n4ccccc4nc3n2C)cc1OC	CHOP inhibitor 78
CCC(Sc1nnnn1-c1ccccc1)C(=O)Nc1nc2ccccc2s1 (stereo not drawn)	CHOP inhibitor 89
Cc1cccc(C)c1NC(=O)Cn1c(=O)n(CCCC(=O)NC2CCN(Cc3ccccc3)CC2)c(=O)c2ccccc21	none (no result: CHOP inhibitor)
CCOC(=O)c1nn(-c2ccc(F)cc2)c(=O)c(C#N)c1C	none (no result: CHOP inhibitor)
CN(CC(=O)Nc1ccc(F)c(F)c1F)C1CCCCC1	CHOP inhibitor 75.1
Cc1ccc(-c2noc(CN(C(=O)C(c3ccccc3)c3ccccc3)C(C)C)n2)cc1	none
COc1ccc(Cl)cc1NC(=O)C(C)N1CCN(C/C=C/c2ccccc2)CC1 (stereo not drawn)	CHOP inhibitor 73.5
Cc1cccc(-c2noc(CN(C(=O)CCc3ccccc3)C(C)C)n2)c1	CHOP inhibitor 70
O=C(CCN1C(=O)/C(=C/c2ccccc2Cl)SC1=S)Nc1ccccn1	none (no result: CHOP inhibitor)
CCOc1cc(/C=N/NC(=O)COc2ccc(Cl)cc2)ccc1OS(=O)(=O)c1ccccc1	CHOP inhibitor 81
CCc1cccc(NC(=O)C2CCCN2S(=O)(=O)c2ccccc2C(F)(F)F)c1 (stereo not drawn)	none (no result: CHOP inhibitor)
CCc1ccc(CSc2nccn2-c2ccccc2)cc1	CHOP inhibitor 71.6
COc1ccccc1NC(=O)c1cc2cc(Br)ccc2cc1O	CHOP inhibitor 88 (no result: UPR CHOP act, UPR XBP1 act)
Oc1oc(-c2cccc3ccccc23)nc1/C=N/c1nccs1	CHOP inhibitor 90.5
O=C1N=c2ccc(Br)cc2=C1c1sc(=O)[nH]c1O	none (no result: CHOP inhibitor, TbMetRS inhib, V-ATPase pHluor)
CSCCC(NS(=O)(=O)c1ccc(Cl)cc1)C(=O)OCc1c(Cl)cccc1Cl (stereo not drawn)	CHOP inhibitor 86
O=C(CC(c1ccccc1)c1ccccc1)Nc1ccc(Cl)cn1	CHOP inhibitor 78.2
CCOc1cc(/C=N/NS(=O)(=O)c2ccccc2)ccc1OS(=O)(=O)c1ccc(C)cc1	CHOP inhibitor 87
COc1cc(C2(C)SCCCS2)cc(OC)c1OC	none (no result: UPR CHOP act, CHOP inhibitor, UPR XBP1 act, V-ATPase pHluor)
O=C1NC[C@H](CCCCN2C[C@H](Cc3ccc(O)cc3)N(CCc3ccc(O)cc3)C(=O)C2=O)N(CCc2ccccc2)C1=O	none (no result: UPR CHOP act, CHOP inhibitor, UPR XBP1 act, V-ATPase pHluor)
O=c1c2ccccc2nc2n1-c1ccccc1CCC2	none
O=C(NCCCn1ccnc1)c1ccc(N2CCCCC2)c([N+](=O)[O-])c1	none
O=c1[nH]c(=S)[nH]c2c1C(c1ccc(Br)cc1)c1c([nH]c(=S)[nH]c1=O)O2	V-ATPase pHluor 146.6 (no result: UPR CHOP act, CHOP inhibitor, UPR XBP1 act)
COc1cccc(CNc2ncc(Br)cc2Br)c1O	CHOP inhibitor 80.9
